ChEMBL document CHEMBL4184291, “Discovery of N-arylpyrroles as agonists of GPR120 for the treatment of type II diabetes” (Bioorg Med Chem Lett, 2018)
One block for each compound: values may come before it.

What was measured:
[1] = Stability of the compound in air assessed as oxidation; type: physicochemical
[2] = Protein binding in mouse plasma; type: ADME, cell-free; conditions: read-out: PPB (converted)
[3] = Half life in rat liver microsomes; type: ADME, microsome
[4] = Protein binding in rat plasma; type: ADME, cell-free; conditions: read-out: PPB (converted)
[5] = Half life in mouse liver microsomes; type: ADME, microsome
[6] = Half life in human liver microsomes; type: ADME, microsome
Cytochrome P450 2C9 = Cytochrome P450 2C9 (Homo sapiens, UniProt P11712); test: Inhibition of CYP2C9 (unknown origin); type: ADME
[7] = Protein binding in human plasma; type: ADME, cell-free; conditions: read-out: PPB (converted)
Cytochrome P450 2C19 = Cytochrome P450 2C19 (Homo sapiens, UniProt P33261); test: Inhibition of CYP2C19 (unknown origin); type: ADME
Cytochrome P450 3A4 = Cytochrome P450 3A4 (Homo sapiens, UniProt P08684); test: Inhibition of CYP3A4 (unknown origin); type: ADME
Cytochrome P450 2D6 = Cytochrome P450 2D6 (Homo sapiens, UniProt P10635); test: Inhibition of CYP2D6 (unknown origin); type: ADME
Cytochrome P450 1A2 = biological target: T1, Cytochrome P450 1A2 (Homo sapiens, UniProt P05177); test: Inhibition of CYP1A2 (unknown origin); type: ADME
T1 sequence (P05177 whole entry): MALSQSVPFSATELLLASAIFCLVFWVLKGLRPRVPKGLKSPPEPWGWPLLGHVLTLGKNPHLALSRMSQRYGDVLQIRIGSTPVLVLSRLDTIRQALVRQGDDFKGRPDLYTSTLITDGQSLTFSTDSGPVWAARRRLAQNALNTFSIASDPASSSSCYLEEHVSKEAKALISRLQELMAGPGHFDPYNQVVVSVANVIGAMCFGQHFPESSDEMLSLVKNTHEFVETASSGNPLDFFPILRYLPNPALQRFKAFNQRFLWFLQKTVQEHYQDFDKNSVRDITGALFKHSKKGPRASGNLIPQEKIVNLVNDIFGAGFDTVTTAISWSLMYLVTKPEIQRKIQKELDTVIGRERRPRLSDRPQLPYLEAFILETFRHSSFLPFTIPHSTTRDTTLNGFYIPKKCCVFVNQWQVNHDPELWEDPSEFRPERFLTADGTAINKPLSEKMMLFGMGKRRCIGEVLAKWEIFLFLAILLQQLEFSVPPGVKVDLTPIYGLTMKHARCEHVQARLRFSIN

[8] = biological target: T2, Free fatty acid receptor 4 (Homo sapiens, UniProt Q5NUL3); test: Agonist activity at recombinant human GPR120 short isoform expressed in HEK293 cells assessed as intracellular calcium flux measured for 300 secs at 1 sec time interval by Fluo-4 NW based FLIPR assay; type: functional, cell-based
T2 sequence (Q5NUL3 whole entry): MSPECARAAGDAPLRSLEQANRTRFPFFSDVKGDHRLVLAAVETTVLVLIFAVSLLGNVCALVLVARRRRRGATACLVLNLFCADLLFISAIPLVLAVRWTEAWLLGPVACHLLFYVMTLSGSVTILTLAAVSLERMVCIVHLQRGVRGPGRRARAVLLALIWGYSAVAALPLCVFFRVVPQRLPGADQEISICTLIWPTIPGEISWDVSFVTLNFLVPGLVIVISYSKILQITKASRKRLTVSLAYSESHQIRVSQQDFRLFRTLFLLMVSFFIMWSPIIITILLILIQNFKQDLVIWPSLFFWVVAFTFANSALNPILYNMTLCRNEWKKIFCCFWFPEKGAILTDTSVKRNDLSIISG
Procedure, shortened: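 Human GPR120 calcium-flux assay in HEK-293 cells; values are averages of n > 2 runs, SEM < ±25%.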

Mus musculus [9] = test: Antiobesity activity in diet-induced obesity C57Bl6/J mouse model assessed as final glucose level in plasma at 3 mg/kg qd for 15 days measured on day 15 post 6 hrs fasting (reference value: 184 +/- 30 mg/dL); type: functional
Mus musculus [10] = test: Antiobesity activity in diet-induced obesity C57Bl6/J mouse model assessed as final insulin level in plasma at 3 mg/kg qd for 15 days measured on day 15 post 6 hrs fasting (reference value: 7304 +/- 2967 pg/ml); type: functional
Mus musculus [11] = test: Antiobesity activity in diet-induced obesity C57Bl6/J mouse model assessed as basal glucose level in plasma at 3 mg/kg qd for 15 days measured on day 15 post 6 hrs fasting (reference value: 187 +/- 24 mg/dL); type: functional
Mus musculus [12] = test: Antiobesity activity in diet-induced obesity C57Bl6/J mouse model assessed as basal insulin level in plasma at 3 mg/kg qd for 15 days measured on day 15 post 6 hrs fasting (reference value: 16959 +/- 4943 pg/ml); type: functional
Mus musculus [13] = test: Antiobesity activity in diet-induced obesity C57Bl6/J mouse model assessed as change in plasma insulin level at 3 mg/kg qd for 15 days measured on day 15 post 6 hrs fasting; type: functional
Mus musculus [14] = test: Antiobesity activity in diet-induced obesity C57Bl6/J mouse model assessed as change in plasma glucose level at 3 mg/kg qd for 15 days measured on day 15 post 6 hrs fasting; type: functional

Chain of Cytochrome P450 2D6 (P10635 whole entry): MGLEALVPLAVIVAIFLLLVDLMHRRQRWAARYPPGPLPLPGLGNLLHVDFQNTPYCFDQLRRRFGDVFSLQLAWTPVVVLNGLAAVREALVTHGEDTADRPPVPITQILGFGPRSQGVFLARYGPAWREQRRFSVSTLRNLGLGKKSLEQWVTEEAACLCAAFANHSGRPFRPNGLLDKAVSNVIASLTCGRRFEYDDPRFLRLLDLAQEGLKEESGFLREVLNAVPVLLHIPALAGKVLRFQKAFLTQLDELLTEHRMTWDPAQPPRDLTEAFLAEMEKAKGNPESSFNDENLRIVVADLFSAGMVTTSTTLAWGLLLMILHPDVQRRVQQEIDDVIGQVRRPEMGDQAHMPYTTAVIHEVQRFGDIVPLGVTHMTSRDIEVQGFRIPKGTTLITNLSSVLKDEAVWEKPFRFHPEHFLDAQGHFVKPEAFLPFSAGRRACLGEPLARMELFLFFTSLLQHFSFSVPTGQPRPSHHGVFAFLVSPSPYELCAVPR
Chain of Cytochrome P450 2C9 (P11712 whole entry): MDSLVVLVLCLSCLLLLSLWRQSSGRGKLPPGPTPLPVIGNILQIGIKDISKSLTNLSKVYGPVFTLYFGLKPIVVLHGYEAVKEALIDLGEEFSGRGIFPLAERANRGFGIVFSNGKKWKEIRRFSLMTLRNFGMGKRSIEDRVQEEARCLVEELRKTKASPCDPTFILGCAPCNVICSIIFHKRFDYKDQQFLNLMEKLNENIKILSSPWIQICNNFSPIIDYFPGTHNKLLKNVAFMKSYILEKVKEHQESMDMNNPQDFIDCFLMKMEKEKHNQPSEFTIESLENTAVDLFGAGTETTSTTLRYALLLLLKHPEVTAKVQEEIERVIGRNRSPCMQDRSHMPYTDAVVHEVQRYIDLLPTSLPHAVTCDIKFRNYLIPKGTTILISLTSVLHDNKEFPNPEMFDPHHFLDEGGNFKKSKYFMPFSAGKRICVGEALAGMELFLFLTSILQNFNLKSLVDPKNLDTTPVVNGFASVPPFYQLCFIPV
Chain of Cytochrome P450 2C19 (P33261 whole entry): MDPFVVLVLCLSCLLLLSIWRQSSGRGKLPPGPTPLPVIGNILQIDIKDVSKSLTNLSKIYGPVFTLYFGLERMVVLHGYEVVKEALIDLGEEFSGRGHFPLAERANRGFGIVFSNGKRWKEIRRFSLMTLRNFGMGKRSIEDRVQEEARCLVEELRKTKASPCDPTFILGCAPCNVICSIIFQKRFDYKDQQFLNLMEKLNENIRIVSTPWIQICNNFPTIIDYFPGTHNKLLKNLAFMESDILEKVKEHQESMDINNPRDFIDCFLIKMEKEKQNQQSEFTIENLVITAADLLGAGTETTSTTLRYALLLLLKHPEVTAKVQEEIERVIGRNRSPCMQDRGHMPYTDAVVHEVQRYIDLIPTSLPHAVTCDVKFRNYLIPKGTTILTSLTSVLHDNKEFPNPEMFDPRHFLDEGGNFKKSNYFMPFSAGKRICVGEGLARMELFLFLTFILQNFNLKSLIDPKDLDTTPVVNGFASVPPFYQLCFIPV
Chain of Cytochrome P450 3A4 (P08684 whole entry): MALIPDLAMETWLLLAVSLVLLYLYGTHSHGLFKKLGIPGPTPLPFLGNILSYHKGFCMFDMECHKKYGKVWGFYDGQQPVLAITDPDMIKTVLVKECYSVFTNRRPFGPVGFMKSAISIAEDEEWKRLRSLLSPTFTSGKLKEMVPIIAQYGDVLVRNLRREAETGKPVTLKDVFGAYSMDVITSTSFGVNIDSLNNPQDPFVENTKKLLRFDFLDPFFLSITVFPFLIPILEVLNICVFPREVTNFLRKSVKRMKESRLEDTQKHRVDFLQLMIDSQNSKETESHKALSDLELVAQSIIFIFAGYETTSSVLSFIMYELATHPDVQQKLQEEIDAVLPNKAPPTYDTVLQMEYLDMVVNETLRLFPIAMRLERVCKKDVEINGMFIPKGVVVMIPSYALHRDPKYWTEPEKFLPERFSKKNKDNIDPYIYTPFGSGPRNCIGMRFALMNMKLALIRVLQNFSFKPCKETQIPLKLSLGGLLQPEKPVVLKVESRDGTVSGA

Stability [1]: Unstable
SMILES: Cc1c(CCC(=O)O)ccc(OCc2cccn2-c2ccc(Br)cc2)c1C

fraction unbound [2]: 0.0041
half-life [3]: < 4 min
fraction unbound [4]: 0.0015
half-life [5]: 85 min
half-life [6]: 7 min
INH (Cytochrome P450 2C9): 4.2 µM
fraction unbound [7]: 0.0008
INH (Cytochrome P450 2C19): > 10 µM
INH (Cytochrome P450 3A4): > 10 µM
INH (Cytochrome P450 2D6): > 10 µM
INH (Cytochrome P450 1A2): > 10 µM
SMILES: Cc1ccc(-n2ccc(C(F)(F)F)c2COc2c(F)cc(CCC(=O)O)cc2F)cc1

EC50 [8]: 184 nM
SMILES: COc1ccc(-n2ccc(C(F)(F)F)c2COc2c(F)cc(CCC(=O)O)cc2F)cc1

EC50 [8]: 100 to 101 nM
SMILES: O=C(O)CCc1cc(F)c(OCc2c(C(F)(F)F)ccn2-c2ccccc2)c(F)c1

fraction unbound [2]: 0.0014
half-life [3]: < 4 min
fraction unbound [4]: 0.0008
half-life [5]: 7 min
half-life [6]: 15 min
INH (Cytochrome P450 2C9): 7 µM
fraction unbound [7]: 0.0002
INH (Cytochrome P450 2C19): 9 µM
INH (Cytochrome P450 3A4): > 10 µM
INH (Cytochrome P450 2D6): > 10 µM
INH (Cytochrome P450 1A2): > 10 µM
SMILES: CCc1ccc(-n2ccc(C(F)(F)F)c2COc2ccc(CCC(=O)O)c(F)c2F)cc1

EC50 [8]: > 5000 nM
SMILES: COC(=O)CCc1cc(F)c(OCc2c(C(F)(F)F)ccn2-c2ccc(Cl)cc2)c(F)c1

Stability [1]: Stable
SMILES: O=C(O)CCc1ccc(OCc2c(C(F)(F)F)ccn2-c2ccc(Cl)cc2)c(F)c1F

SMILES: CN(CCOc1ccc(CC2SC(=O)NC2=O)cc1)c1ccccn1 (centres undefined) [ROSIGLITAZONE]
Activity (Mus musculus [9]): 148 mg/dL
Activity (Mus musculus [10]): 1348 pg/mL
Activity (Mus musculus [11]): 188 mg/dL
Activity (Mus musculus [12]): 15956 pg/mL
Activity (Mus musculus [13]): -5970 pg/mL
Activity (Mus musculus [14]): -36.6 mg/dL

Stability [1]: Stable
SMILES: Cc1c(CCC(=O)O)ccc(OCc2c(C(F)(F)F)ccn2-c2ccc(Cl)cc2)c1C
